Experimental data collected from several papers.
Observed: enzyme activity
Mode: inhibitor
ABL1 E255K: Tyrosine-protein kinase ABL1 (ABL1, Homo sapiens, UniProt P00519, E255K)
ABL1: Tyrosine-protein kinase ABL1 (ABL1, Homo sapiens, UniProt P00519)
ABL1 G250E: Tyrosine-protein kinase ABL1 (ABL1, Homo sapiens, UniProt P00519, G250E)

The inhibition of `CC/C(=N\NC(=O)NCc1cccc(O)c1)c1ccc(O)c(C)c1O` is reported as -3.4% (ABL1 E255K; 0.1 µM).
The inhibition of `CS(=O)(=O)Nc1cccc(-c2csc(NC(=O)CSc3nc4nccnc4c(=O)n3CCc3ccccc3)n2)c1` is reported as -2% (ABL1 E255K; 10 µM).
The inhibition of `CSc1nc(C)c(-c2ccnc(Nc3ccc(N4CCOCC4)cc3)c2)[nH]1` is reported as 19.3% (ABL1; 10 µM).
The inhibition of `O=C(CSc1nc2nccnc2c(=O)n1CCc1ccccc1)Nc1nccs1` is reported as 4% (ABL1; 10 µM).
`CCCS(=O)(=O)Nc1ccc(F)c(C(=O)c2c[nH]c3ncc(-c4ccc(Cl)cc4)cc23)c1F` gave an inhibition of less than 20% (ABL1; 1 µM).
`C=CC(=O)Nc1cc(Nc2nccc(Nc3cc(Cl)c(F)cc3C(C)(C)O)n2)c(OC)cc1N1CC[C@@H](N(C)C)C1` gave an inhibition of 6% (ABL1; 1 µM).
The inhibition of `CNc1cccc2cc(C(=O)Nc3ccc(C(=O)O)cc3)c(=O)[nH]c12` is reported as 1.9% (Tyrosine-protein kinase ABL1 (ABL1, Homo sapiens, UniProt P00519, H396P); 10 µM).
With `COc1cc2ncnc(Nc3ccc(Oc4ccccc4)cc3C)c2cc1OC` the inhibition was 14% (ABL1 G250E; 1 µM).
The inhibition of `CN(C)C1CCN(CC#Cc2nn(C3CCCC3)c3nc(NCc4ccccc4)ncc23)C1` (stereo not shown) is reported as 1% (ABL1; FRET; 0.1 µM).
`COc1cc(-c2cc(-c3ccc(N4CCNCC4)cc3)cnc2N)cc(OC)c1OC` has an inhibition of 83% (Tyrosine-protein kinase ABL1 (ABL1, Homo sapiens, UniProt P00519, Y253F); 0.1 µM).
With `COc1cc2ncnc(Nc3ccc(Oc4ccccc4)c(C)c3C)c2cc1OC` the inhibition was 4% (ABL1 G250E; 1 µM).
For `CNCc1ccc(-c2cc(-c3nc(-c4ccc(S(=O)(=O)C(C)C)cc4)cnc3N)on2)cc1`, the inhibition was 34% (ABL1; 2 µM).
For `CNC(=O)c1cc2c(Oc3ccc(NC(=O)C4(C(=O)Nc5ccc(F)cc5)CC4)cc3)ccnc2cc1OC`, the inhibition was 70% (ABL1; radiometric; 1 µM).
